T cruzi growth-1: blocks T. cruzi growth in NIH3T3 culture. T. cruzi beta-gal in NIH3T3, GalScreen luminescence, 90 h. inhibition, % at 8.34 µM. 77,000 tested, 5.9% active. AID 624255;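 active = mean inhibition above about 93%, with at least 55% of replicates each passing it, limit read from the data, passing the limit was not always enough; inconclusive = only one of those two conditions holds; inactive = neither condition holds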
IDH1 mut inh: IDH1 R132H (human) inhibition | AID 624101 | inhibition, % at 10 µM | IDH1 R132H reductase, diaphorase/resazurin fluorescence, 60 min | 70,000 tested, 0.18% active | O75874; in the data active = inhibition above about 34%; inconclusive = no clear call, values can overlap the other calls; inactive = below about 11%;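 also: 0% = DMSO and 100% = no enzyme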
GASC1 inh: blocks human GASC-1 (KDM4C) demethylase activity; Q9H3R0; GST-KDM4C 2-372, H3K9me3 peptide, LANCE TR-FRET; inhibition, % at 12.5 µM; 96,000 tested, 0.15% active;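 active = mean replicate inhibition above about 25%, with at least 55% of replicates also reaching it, limit read from the data, passing the limit was not always enough; inconclusive = only one of those two conditions met; inactive = neither condition met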
Target sequence (Q9H3R0 2-372 limits assumed): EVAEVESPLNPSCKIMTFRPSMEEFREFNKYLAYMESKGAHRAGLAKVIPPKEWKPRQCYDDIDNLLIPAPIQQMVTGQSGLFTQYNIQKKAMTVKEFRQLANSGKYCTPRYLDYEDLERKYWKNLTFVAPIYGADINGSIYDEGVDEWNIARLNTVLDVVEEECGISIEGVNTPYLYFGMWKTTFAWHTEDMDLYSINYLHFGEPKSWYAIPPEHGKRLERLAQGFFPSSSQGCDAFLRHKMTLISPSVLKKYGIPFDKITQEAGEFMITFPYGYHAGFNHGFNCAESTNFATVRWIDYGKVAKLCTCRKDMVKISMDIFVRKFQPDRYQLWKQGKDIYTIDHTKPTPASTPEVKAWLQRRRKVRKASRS
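Material: N-terminal GST-fused human GASC-1 (KDM4C) fragment, residues 2-372. Input: 10 nM enzyme. Incubation: enzyme reaction 30 min, then detection 60 min, both room temperature. Doses: one test concentration per compound. Read-out basis: inhibition from TR-FRET ratio decrease. Detection: LANCE TR-FRET, excitation 340 nm, emissions 618 and 671 nm.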
T cruzi growth-2: inhibitors of T. cruzi proliferation | shares compounds with T cruzi growth-1 | T. cruzi beta-gal in NIH3T3, GalScreen luminescence, 90 h | inhibition, % at 8.35 µM | 5,600 tested, 72% active | AID 651739;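 active = mean replicate inhibition above about 95% and at least 55% of replicates individually reaching it, limit read from the data; inconclusive = only one of the two criteria is met; inactive = neither criterion is met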
T cruzi growth-3: blocks T. cruzi growth in NIH3T3 host cells | shares compounds with T cruzi growth-1 | T. cruzi beta-gal in NIH3T3, GalScreen luminescence, 90 h | inhibition, % at 2.09 µM | 5,600 tested, 21% active;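 active = mean inhibition above about 95%, with at least 55% of replicates also reaching it, limit read from the data; inconclusive = meets just one of the two conditions; inactive = meets neither condition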;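 also: plate controls were neutral control median for no effect and positive control median for full effect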
3T3 cytotox: NIH/3T3 (mouse) viability loss; shares compounds with T cruzi growth-1; NIH/3T3 viability, CellTiter-Glo ATP luminescence, 90 h; cytotoxicity (signal decrease), % at 8.35 µM; 5,600 tested, 14% active; AID 651742;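 active = mean signal decrease across replicates above about 35% based on untreated-well scatter, with enough replicates individually passing, limit read from the data; inconclusive = no rule stated though some were filed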;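 also: 0% = median of neutral control wells and 100% = median of positive control wells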
NIH3T3 tox 2: cytotoxicity in mouse NIH/3T3 fibroblasts; AID 651744; inhibition, % at 24.9 µM; 5,600 tested, 56% active; shares compounds with T cruzi growth-1; NIH/3T3 viability, CellTiter-Glo ATP luminescence, 90 h;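 active = mean loss of cell viability signal at or above a set limit, and enough replicates individually reaching it; inconclusive = meets only the mean limit or only the replicate share; inactive = meets neither condition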;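 also: 0% = median of neutral control wells and 100% = median of positive control wells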
An asterisk follows results filed as active; ? = inconclusive; nt = not tested or not shown; + = active, no number. Only a selection was taken, and hits are over-represented in it overall.

SMILES | T cruzi growth-1 | IDH1 mut inh | GASC1 inh | T cruzi growth-2 | T cruzi growth-3 | 3T3 cytotox | NIH3T3 tox 2
Cc1noc(C)c1S(=O)(=O)Nc1cccc2c1O[C@@H](CN(C)Cc1ccc(-c3ccccc3)cc1)[C@@H](C)CN([C@@H](C)CO)C2=O | 27 | -2 | 1 | nt | nt | nt | nt
O=S(=O)(Cc1ccccc1)N1CCCCN2[C@H](CO)[C@@H](c3ccc(-c4ccccc4)cc3)[C@H]2C1 | 112* | nt | 0 | 101* | 33 | 20 | 106*
O=C(C[C@@H]1CC[C@H]2[C@@H](COC[C@@H](O)CN2C(=O)C2CCCC2)O1)NCc1ccncc1 | -32 | nt | -2 | nt | nt | nt | nt
O=C(Nc1ccc(F)cc1)N1CCCCN2[C@H](CO)[C@H](c3ccc(C#Cc4ccccn4)cc3)[C@H]2C1 | 80 | nt | -2 | nt | nt | nt | nt
C[C@H](CO)N1C[C@H](C)[C@H](CN(C)CC2CC2)OCCCC[C@H](C)Oc2ccc(NC(=O)C3CCCCC3)cc2C1=O | nt | 0 | 1 | nt | nt | nt | nt
CC=Cc1ccc2n(c1=O)C[C@@H]1[C@@H](CO)[C@H](C(=O)NCCC)[C@H]2N1C(=O)c1ccccc1F (mixture of isomers) | 100* | nt | -1 | -4 | 11 | -10 | 4
CCCN(C)C[C@H]1Oc2cc(C#Cc3ccccc3OC)ccc2S(=O)(=O)N([C@@H](C)CO)C[C@H]1C | 97* | 0 | -5 | 106* | 80 | 7 | 105*
C[C@H](O)C#Cc1ccc2c(c1)O[C@H](CN(C)C(=O)Nc1ccccc1)[C@@H](C)CN([C@@H](C)CO)S2(=O)=O | 70 | nt | nt | nt | nt | nt | nt
COc1ccc(C#Cc2cnc3c(c2)C(=O)N([C@H](C)CO)C[C@@H](C)[C@@H](CN(C)C)O3)cc1 | 76 | 0 | -1 | nt | nt | nt | nt
O=C(Nc1cccc(F)c1)N1CCCCN2[C@H](C1)[C@H](c1ccc(-c3ccncc3)cc1)[C@@H]2CO | 76 | nt | -1 | nt | nt | nt | nt
CCNC(=O)[C@@H]1[C@@H](CO)[C@@H]2Cn3c(cccc3=O)[C@H]1N2CC1CCOCC1 | nt | nt | -1 | nt | nt | nt | nt
C[C@@H]1CN([C@@H](C)CO)S(=O)(=O)c2ccc(-c3ccccc3)cc2O[C@@H]1CN(C)Cc1ccccc1 | 121* | -2 | 0 | 103* | 106* | 48* | 105*
C[C@@H]1CN([C@H](C)CO)C(=O)c2cc(NS(=O)(=O)c3ccc(Cl)cc3)ccc2O[C@@H](C)CCCCO[C@@H]1CN(C)Cc1ccncc1 | 7 | 0 | 9 | nt | nt | nt | nt
N=C(N)SCCc1ccc(OCc2ccc([N+](=O)[O-])cc2)cc1 | nt | 0 | nt | nt | nt | nt | nt
COCCNC(=O)C[C@@H]1C[C@@H]2c3cc(N(C)C)ccc3O[C@@H]2[C@H](CO)O1 | nt | -2 | ? | nt | nt | nt | nt
C[C@H]1CCCCO[C@H](CN(C)C(=O)Nc2ccc3c(c2)OCO3)[C@@H](C)CN([C@@H](C)CO)C(=O)c2cc(NS(=O)(=O)c3ccc(Cl)cc3)ccc2O1 | 49 | -1 | 13 | nt | nt | nt | nt
COc1ccccc1-c1ccc2c(c1)O[C@@H](CN(C)S(=O)(=O)c1ccccc1)[C@H](C)CN([C@@H](C)CO)S2(=O)=O | 98* | -1 | nt | 104* | 92 | 47* | 38*
Cc1noc(C)c1NC(=O)Nc1ccc2c(c1)C(=O)N([C@@H](C)CO)C[C@@H](C)[C@H](CN(C)Cc1ccc(C(F)(F)F)cc1)OCCCC[C@H](C)O2 | 85 | nt | 0 | nt | nt | nt | nt
COCC(=O)N1CCCCN2[C@H](CO)[C@@H](c3ccc(C#Cc4cccnc4)cc3)[C@@H]2C1 | 88 | nt | -1 | nt | nt | nt | nt
COC(=O)[C@@H]1N=C(c2ccc(OCCCO)cc2)O[C@@H]1c1ccccc1N=[N+]=[N-] | nt | 0 | nt | nt | nt | nt | nt
CCCNC(=O)N1CC2(C1)[C@H](c1ccccc1)[C@H](CO)N2Cc1ccc(Cl)cc1 | nt | nt | 3 | nt | nt | nt | nt
COc1ccc(NC(=O)Nc2ccc3c(c2)C(=O)N([C@@H](C)CO)C[C@@H](C)[C@@H](CN(C)S(=O)(=O)c2ccc(Cl)cc2)OCCCC[C@@H](C)O3)cc1 | 121* | nt | 0 | 105* | 47 | 4 | -5
O=C(c1cccc(F)c1)N1CCCCN2[C@H](CO)[C@@H](c3ccc(-c4ccccc4)cc3)[C@@H]2C1 | 106* | nt | 0 | 106* | ? | -7 | 59*
Cc1ccc(S(=O)(=O)N(C)C[C@@H]2OCCCC[C@H](C)Oc3ccc(NS(=O)(=O)c4ccc(F)cc4)cc3C(=O)N([C@H](C)CO)C[C@@H]2C)cc1 | 108* | nt | 0 | 97* | 71 | -20 | -1
C[C@H]1CN([C@@H](C)CO)C(=O)CCCn2nncc2CO[C@H]1CN(C)S(=O)(=O)c1cccc(F)c1 | -26 | nt | 0 | nt | nt | nt | nt

Assay outcomes (PubChem)
